Activity calls are given as the source filed them. The rule behind the calls is not given here.
How the values were obtained:
[1] = target: Serine/threonine-protein kinase MARK1 (Homo sapiens) (UniProt Q9P0L2); experiment: Inhibition of MARK1 (unknown origin)
[2] = target: Fibroblast growth factor receptor 1 (Homo sapiens) (UniProt P11362); experiment: Inhibition of FGFR1 (unknown origin)
Homo sapiens = organism: Homo sapiens; experiment: Binding affinity to L-type calcium channel diltiazem binding site (unknown origin) by radioligand binding assay
[3] = target: Tyrosine-protein kinase Lck (Homo sapiens) (UniProt P06239); experiment: Inhibition of LCK (unknown origin)
Pyruvate kinase PKM [4] = target: T1, Pyruvate kinase PKM (Homo sapiens, UniProt P14618); experiment: Activation of PKM2 in human Snu182 cells assessed as oxygen consumption rate at 10 uM after 18 hrs; format: cell-based
Outline: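 Snu182 cells seeded at 12k/well in RPMI with 10% FBS and 2 mM glutamine, cultured overnight, then given 10 µM compound for 18 h at 37°C, 5% CO2. Medium switched to XF DMEM with 5 mM glucose plus 10 µM compound; OCR and ECAR measured on a Seahorse XF96 analyzer.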
Target sequence in this assay (P14618 2-531 limits assumed): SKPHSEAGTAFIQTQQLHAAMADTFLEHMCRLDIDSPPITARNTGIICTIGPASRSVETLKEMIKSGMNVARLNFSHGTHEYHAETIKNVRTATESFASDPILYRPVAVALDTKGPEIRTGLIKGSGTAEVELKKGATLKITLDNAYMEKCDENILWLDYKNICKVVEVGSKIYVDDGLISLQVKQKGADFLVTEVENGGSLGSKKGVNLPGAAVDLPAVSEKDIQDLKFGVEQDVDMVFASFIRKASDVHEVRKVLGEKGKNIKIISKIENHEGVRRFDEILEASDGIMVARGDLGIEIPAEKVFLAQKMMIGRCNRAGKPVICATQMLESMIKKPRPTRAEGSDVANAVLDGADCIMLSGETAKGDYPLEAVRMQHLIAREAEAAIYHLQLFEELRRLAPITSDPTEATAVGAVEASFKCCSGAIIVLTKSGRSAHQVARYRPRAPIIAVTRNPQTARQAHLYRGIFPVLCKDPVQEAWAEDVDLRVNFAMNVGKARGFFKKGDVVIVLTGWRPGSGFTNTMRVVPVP

[5] = target: Casein kinase I isoform alpha (Homo sapiens) (UniProt P48729); experiment: Inhibition of CSNK1A1 (unknown origin)
[6] = target: Aurora kinase A (Homo sapiens) (UniProt O14965); experiment: Inhibition of AURKA (unknown origin)
[7] = target: Serine/threonine-protein kinase 26 (Homo sapiens) (UniProt Q9P289); experiment: Inhibition of MST4 (unknown origin)
[8] = target: Rho-associated protein kinase 1 (Homo sapiens) (UniProt Q13464); experiment: Inhibition of ROCK1 (unknown origin)
Chain of Rho-associated protein kinase 1 (Homo sapiens) (Q13464 2-1354 limits assumed): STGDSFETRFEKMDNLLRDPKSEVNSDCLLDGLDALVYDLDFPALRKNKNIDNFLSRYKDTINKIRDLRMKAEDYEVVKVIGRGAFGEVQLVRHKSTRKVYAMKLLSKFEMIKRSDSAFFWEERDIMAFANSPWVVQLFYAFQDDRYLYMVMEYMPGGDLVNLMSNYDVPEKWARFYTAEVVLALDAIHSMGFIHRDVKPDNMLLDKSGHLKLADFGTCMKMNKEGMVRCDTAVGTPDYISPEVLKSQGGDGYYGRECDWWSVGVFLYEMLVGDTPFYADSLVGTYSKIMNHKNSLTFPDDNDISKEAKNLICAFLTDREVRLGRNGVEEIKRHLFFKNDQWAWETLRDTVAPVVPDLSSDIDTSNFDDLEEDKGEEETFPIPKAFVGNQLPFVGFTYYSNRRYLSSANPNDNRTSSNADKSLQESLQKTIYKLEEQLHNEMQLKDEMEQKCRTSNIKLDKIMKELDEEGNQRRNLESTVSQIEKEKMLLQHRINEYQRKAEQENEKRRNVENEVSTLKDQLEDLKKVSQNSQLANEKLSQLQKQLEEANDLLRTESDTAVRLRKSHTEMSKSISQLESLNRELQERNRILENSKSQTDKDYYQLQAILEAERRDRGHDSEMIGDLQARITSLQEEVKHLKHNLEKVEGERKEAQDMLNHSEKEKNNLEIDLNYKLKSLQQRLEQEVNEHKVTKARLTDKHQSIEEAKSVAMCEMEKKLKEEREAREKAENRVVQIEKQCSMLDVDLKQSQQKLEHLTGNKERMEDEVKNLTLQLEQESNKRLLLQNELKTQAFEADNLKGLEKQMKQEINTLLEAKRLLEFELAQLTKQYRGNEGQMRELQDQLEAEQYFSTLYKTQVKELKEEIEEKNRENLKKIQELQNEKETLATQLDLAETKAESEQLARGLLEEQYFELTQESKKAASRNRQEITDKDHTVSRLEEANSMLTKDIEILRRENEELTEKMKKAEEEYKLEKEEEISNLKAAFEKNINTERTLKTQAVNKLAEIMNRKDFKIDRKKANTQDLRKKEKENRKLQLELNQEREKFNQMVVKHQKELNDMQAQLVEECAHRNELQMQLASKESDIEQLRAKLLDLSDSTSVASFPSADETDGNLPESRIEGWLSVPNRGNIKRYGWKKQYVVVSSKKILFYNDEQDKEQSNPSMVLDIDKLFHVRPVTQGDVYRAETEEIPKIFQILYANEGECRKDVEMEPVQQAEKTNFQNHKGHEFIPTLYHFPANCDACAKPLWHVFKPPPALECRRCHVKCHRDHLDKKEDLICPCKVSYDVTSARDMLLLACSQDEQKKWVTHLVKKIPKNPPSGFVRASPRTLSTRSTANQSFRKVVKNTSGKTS

[9] = target: 5-hydroxytryptamine receptor 2B (Homo sapiens) (UniProt P41595); experiment: Binding affinity to human 5-HT2B receptor by radioligand binding assay
Outline: (§1)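 CEREP panel binding measured by displacement of an agonist radioligand.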

[10] = target: Adrenergic receptor alpha-1 (Homo sapiens) (UniProt P35348+P25100+P35368); experiment: Binding affinity to alpha-1 adrenergic receptor (unknown origin) by radioligand binding assay
Pyruvate kinase PKM [11] = target: T1, Pyruvate kinase PKM; experiment: Activation of PKM2 in human Huh7 cells assessed as production of pyruvate and ATP by fluorescence assay; format: cell-based, Huh-7
Outline: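 Huh7 hepatocellular carcinoma cells were treated with compound and lysed, and the lysate was given PEP and ADP. The pyruvate formed was oxidized by pyruvate oxidase, and the fluorescence, proportional to pyruvate, was read as cellular pyruvate kinase activity.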

HT-29 = experiment: Antiproliferative activity against human HT-29 cells at 10 uM after 5 days; format: functional; conditions: HT-29, 120 h
Outline: (§2)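 Cells plated in Optimem-GlutaMax medium and cultured overnight before exposure to 10 µM compound. Viability measured with CytoTox-Glo after 5 days of treatment.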

[12] = target: Serine/threonine-protein kinase Nek2 (Homo sapiens) (UniProt P51955); experiment: Inhibition of NEK2 (unknown origin)
Salmonella typhimurium = experiment: Genotoxicity in Salmonella typhimurium by Ames test; format: toxicity, organism-based; conditions: salmonella enterica subsp. enterica serovar typhimurium
[13] = target: MAP kinase-activated protein kinase 2 (Homo sapiens) (UniProt P49137); experiment: Inhibition of MAPKAPK2 (unknown origin)
[14] = target: Calcium/calmodulin-dependent protein kinase type II subunit alpha (Homo sapiens) (UniProt Q9UQM7); experiment: Inhibition of CAMK2A (unknown origin)
[15] = target: cGMP-inhibited 3',5'-cyclic phosphodiesterase 3B (Homo sapiens) (UniProt Q13370); experiment: Binding affinity to human PDE3B
[16] = target: Ephrin type-A receptor 2 (Homo sapiens) (UniProt P29317); experiment: Inhibition of EPHA2 (unknown origin)
Chain of Ephrin type-A receptor 2 (Homo sapiens) (P29317 whole entry): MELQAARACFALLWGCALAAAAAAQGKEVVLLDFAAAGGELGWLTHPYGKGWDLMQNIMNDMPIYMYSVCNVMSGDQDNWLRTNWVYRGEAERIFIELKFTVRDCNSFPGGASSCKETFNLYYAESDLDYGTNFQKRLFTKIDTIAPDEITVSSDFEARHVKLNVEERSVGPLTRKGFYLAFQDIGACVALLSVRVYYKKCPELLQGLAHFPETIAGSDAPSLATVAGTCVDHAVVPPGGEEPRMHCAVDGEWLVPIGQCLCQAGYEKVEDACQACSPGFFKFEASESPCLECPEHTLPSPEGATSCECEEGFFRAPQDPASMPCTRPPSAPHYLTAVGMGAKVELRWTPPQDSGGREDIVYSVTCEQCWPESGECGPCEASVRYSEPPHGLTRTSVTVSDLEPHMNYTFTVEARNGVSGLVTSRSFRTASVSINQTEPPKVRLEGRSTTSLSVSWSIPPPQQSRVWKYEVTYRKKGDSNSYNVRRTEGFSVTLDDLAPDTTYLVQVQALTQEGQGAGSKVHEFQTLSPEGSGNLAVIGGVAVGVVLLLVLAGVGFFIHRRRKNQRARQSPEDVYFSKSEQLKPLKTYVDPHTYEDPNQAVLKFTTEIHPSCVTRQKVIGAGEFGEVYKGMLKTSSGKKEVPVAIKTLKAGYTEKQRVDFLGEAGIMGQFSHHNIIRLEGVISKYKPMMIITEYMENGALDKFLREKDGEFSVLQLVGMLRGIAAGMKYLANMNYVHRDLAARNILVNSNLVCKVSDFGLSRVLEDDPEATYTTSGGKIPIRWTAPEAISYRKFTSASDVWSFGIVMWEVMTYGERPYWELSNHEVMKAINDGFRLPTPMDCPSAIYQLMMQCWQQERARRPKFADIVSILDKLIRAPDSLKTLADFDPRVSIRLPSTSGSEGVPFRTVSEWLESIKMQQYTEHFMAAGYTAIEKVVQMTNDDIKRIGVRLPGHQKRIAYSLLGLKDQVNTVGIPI

[17] = target: Beta-2 adrenergic receptor (Homo sapiens) (UniProt P07550); experiment: Binding affinity to human beta-2 adrenergic receptor by radioligand binding assay; outline: as §1
[18] = target: Insulin receptor (Homo sapiens) (UniProt P06213); experiment: Inhibition of INSR (unknown origin)
[19] = target: Mu-type opioid receptor (Homo sapiens) (UniProt P35372); experiment: Binding affinity to human mu opioid receptor by radioligand binding assay; outline: as §1
[20] = target: Cannabinoid receptor 1 (Homo sapiens) (UniProt P21554); experiment: Binding affinity to cannabinoid CB1 receptor (unknown origin)
Rattus norvegicus = organism: Rattus norvegicus; experiment: Binding affinity to central-type benzodiazepine receptor in rat cerebral cortex; format: tissue-based
[21] = target: RAC-alpha serine/threonine-protein kinase (Homo sapiens) (UniProt P31749); experiment: Inhibition of AKT1 (unknown origin)
[22] = target: Tyrosine-protein kinase ABL1 (Homo sapiens) (UniProt P00519); experiment: Inhibition of ABL1 (unknown origin)
[23] = target: cAMP-dependent protein kinase catalytic subunit alpha (Homo sapiens) (UniProt P17612); experiment: Inhibition of PRKACA (unknown origin)
[24] = target: Serine/threonine-protein kinase Sgk1 (Homo sapiens) (UniProt O00141); experiment: Inhibition of SGK (unknown origin)
[25] = target: Tyrosine-protein kinase JAK3 (Homo sapiens) (UniProt P52333); experiment: Inhibition of JAK3 (unknown origin)
[26] = target: Serine/threonine-protein kinase mTOR (Homo sapiens) (UniProt P42345); experiment: Inhibition of mTOR (unknown origin)
[27] = target: Myosin light chain kinase 2, skeletal/cardiac muscle (Homo sapiens) (UniProt Q9H1R3); experiment: Inhibition of MYLK2 (unknown origin)
[28] = target: Serine/threonine-protein kinase 3 (Homo sapiens) (UniProt Q13188); experiment: Inhibition of STK3 (unknown origin)
Chain of Serine/threonine-protein kinase 3 (Homo sapiens) (Q13188 whole entry): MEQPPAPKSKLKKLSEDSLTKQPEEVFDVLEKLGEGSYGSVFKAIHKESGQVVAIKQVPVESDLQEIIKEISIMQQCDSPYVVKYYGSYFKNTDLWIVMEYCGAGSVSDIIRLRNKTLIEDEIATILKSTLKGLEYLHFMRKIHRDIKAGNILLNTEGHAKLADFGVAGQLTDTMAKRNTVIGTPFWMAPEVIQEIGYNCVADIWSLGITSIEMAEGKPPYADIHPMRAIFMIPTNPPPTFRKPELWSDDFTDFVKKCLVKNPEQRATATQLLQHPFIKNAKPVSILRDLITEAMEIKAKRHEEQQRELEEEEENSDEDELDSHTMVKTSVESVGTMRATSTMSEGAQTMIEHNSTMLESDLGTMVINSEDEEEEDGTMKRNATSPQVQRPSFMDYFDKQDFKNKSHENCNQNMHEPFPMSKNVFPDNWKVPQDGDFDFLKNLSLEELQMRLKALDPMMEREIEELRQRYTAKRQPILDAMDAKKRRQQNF

[29] = target: CDK2/Cyclin A2 (Homo sapiens) (UniProt P24941+P20248); experiment: Inhibition of CDK2/cyclin A (unknown origin); format: protein-complex assay
[30] = target: Phosphatidylinositol 4-phosphate 3-kinase C2 domain-containing subunit alpha (Homo sapiens) (UniProt O00443); experiment: Inhibition of PIK3C2A (unknown origin)
[31] = target: Mitogen-activated protein kinase 1 (Homo sapiens) (UniProt P28482); experiment: Inhibition of MAPK1 (unknown origin)
[32] = target: Tyrosine-protein kinase ZAP-70 (Homo sapiens) (UniProt P43403); experiment: Inhibition of ZAP70 (unknown origin)
Pyruvate kinase PKM [33] = target: T1, Pyruvate kinase PKM; experiment: Activation of PKM2 in human Huh7 cells assessed as formation of enzyme tetramers; format: cell-based; conditions: Huh-7
Target sequence in this assay (P14618 2-531 limits assumed): as the sequence (P14618 2-531 limits assumed) above

[34] = target: D(1A) dopamine receptor (Homo sapiens) (UniProt P21728); experiment: Binding affinity to human dopamine D1 receptor by radioligand binding assay
Outline: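 CEREP panel binding measured by displacement of an antagonist radioligand.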

JHH2 = experiment: Antiproliferative activity against human JHH2 cells at 10 uM after 5 days; format: functional, cell-based; outline: as §2
[35] = target: 3-phosphoinositide-dependent protein kinase 1 (Homo sapiens) (UniProt O15530); experiment: Inhibition of PDK1 (unknown origin)
Chain of 3-phosphoinositide-dependent protein kinase 1 (Homo sapiens) (O15530 whole entry, looked up): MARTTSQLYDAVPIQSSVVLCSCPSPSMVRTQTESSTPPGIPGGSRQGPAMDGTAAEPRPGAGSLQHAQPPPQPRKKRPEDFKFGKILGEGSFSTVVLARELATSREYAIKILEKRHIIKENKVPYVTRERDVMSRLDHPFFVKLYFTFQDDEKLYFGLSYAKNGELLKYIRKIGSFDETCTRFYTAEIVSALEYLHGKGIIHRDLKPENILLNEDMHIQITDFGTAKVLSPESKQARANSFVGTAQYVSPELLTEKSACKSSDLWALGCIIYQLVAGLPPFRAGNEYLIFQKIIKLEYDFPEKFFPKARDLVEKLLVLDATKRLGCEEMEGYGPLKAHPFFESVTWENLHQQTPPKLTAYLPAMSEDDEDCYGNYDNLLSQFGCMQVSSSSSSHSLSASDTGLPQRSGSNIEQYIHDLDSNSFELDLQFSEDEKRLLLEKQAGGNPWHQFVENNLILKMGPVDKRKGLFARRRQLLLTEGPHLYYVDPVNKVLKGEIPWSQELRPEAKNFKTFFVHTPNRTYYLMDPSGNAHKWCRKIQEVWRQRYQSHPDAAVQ

[36] = target: Serine/threonine-protein kinase PAK 4 (Homo sapiens) (UniProt O96013); experiment: Inhibition of PAK4 (unknown origin)
[37] = target: High affinity nerve growth factor receptor (Homo sapiens) (UniProt P04629); experiment: Inhibition of NTRK1 (unknown origin)
[38] = target: Epidermal growth factor receptor (Homo sapiens) (UniProt P00533); experiment: Inhibition of EGFR (unknown origin)

Chain of Serine/threonine-protein kinase MARK1 (Homo sapiens) (Q9P0L2 whole entry, looked up): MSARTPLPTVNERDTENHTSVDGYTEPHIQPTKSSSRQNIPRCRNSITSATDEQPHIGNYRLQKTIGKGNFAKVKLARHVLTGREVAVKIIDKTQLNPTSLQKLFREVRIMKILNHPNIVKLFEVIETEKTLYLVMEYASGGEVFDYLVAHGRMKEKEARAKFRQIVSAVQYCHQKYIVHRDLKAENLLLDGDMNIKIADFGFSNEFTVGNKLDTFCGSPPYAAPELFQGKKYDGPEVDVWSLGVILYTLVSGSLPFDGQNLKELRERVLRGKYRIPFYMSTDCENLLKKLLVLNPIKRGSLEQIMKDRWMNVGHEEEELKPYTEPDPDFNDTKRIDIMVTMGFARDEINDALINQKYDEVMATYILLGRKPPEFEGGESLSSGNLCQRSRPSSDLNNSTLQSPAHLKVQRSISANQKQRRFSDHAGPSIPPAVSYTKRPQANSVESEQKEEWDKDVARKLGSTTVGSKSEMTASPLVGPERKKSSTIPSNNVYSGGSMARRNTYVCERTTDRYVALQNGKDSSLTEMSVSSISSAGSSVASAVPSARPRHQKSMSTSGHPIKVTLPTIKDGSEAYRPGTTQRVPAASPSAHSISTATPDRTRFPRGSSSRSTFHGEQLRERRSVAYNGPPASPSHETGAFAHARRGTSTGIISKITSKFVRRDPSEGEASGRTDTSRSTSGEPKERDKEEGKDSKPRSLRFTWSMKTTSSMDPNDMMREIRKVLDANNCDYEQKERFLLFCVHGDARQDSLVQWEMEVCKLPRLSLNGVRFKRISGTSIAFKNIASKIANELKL

Structure (SMILES): Cc1cccc2nc(Cn3cnc4ccccc43)cc(=O)n12
- inhibition [1]: inactive
- inhibition [2]: inactive
- Activity (Homo sapiens): inactive
- inhibition [3]: inactive
- Activity (Pyruvate kinase PKM [4]): 101%
- inhibition [5]: inactive
- inhibition [6]: inactive
- inhibition [7]: inactive
- inhibition [8]: inactive
- Activity [9]: inactive
- Activity [10]: inactive
- EC50 (Pyruvate kinase PKM [11]): 70 nM
- inhibition at 10 µM (HT-29): 2.83%
- inhibition [12]: inactive
- Activity (Salmonella typhimurium): Non-toxic
- inhibition [13]: inactive
- inhibition [14]: inactive
- Activity [15]: inactive
- inhibition [16]: inactive
- Activity [17]: inactive
- inhibition [18]: inactive
- Activity [19]: inactive
- Activity [20]: inactive
- Activity (Rattus norvegicus): inactive
- inhibition [21]: inactive
- inhibition [22]: inactive
- inhibition [23]: inactive
- inhibition [24]: inactive
- inhibition [25]: inactive
- inhibition [26]: inactive
- inhibition [27]: inactive
- inhibition [28]: inactive
- inhibition [29]: inactive
- inhibition [30]: inactive
- inhibition [31]: inactive
- inhibition [32]: inactive
- Activity (Pyruvate kinase PKM [33]): Active
- Activity [34]: inactive
- Activity (JHH2): inactive
- inhibition [35]: inactive
- inhibition [36]: inactive
- inhibition [37]: inactive
- inhibition [38]: inactive

Reference: ChEMBL document CHEMBL2385076, “Discovery of 2-((1H-benzo[d]imidazol-1-yl)methyl)-4H-pyrido[1,2-a]pyrimidin-4-ones as novel PKM2 activators” (Bioorg Med Chem Lett, 2013)
